Screening results as filed in PubChem BioAssay.
In the library only some 4.6% were active in any assay of this set; here they are far more common.
ALR H2O2 inh: blocks human ALR sulfhydryl oxidase activity; P55789; purified ALR, DTT oxidation, H2O2 HRP-luminol luminescence; inhibition, % (concentration not given with the values); 290,000 compounds, 3.8% hits;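 active = mean replicate inhibition above about 79%, with every replicate also reaching it, limit read from the data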
Target sequence (P55789 whole entry, looked up): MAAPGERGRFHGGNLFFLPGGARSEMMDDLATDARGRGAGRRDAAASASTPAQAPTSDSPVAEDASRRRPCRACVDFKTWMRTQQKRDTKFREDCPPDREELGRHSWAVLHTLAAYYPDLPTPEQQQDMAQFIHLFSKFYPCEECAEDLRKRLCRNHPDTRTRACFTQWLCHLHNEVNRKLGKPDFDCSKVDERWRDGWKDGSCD
DSG3 Ab inh: blocks pemphigus antibody binding to human desmoglein-3; DSG3-coupled beads, scFv-anti-DSG3-GFP binding, flow cytometry; hits give low values; AID 588358; 310,000 compounds, 0.48% hits; P32926; binding (percent of control), % at 10 µM;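 active = binding more than 3 SD below its plate's average and above zero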;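 note: hits lower antibody fragment binding to DSG3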
Arrestin-AP2 inh: blocks beta-arrestin peptide binding to AP2 adaptin | AID 504490 | inhibition, % at 10 µM | 340,000 compounds, 0.31% hits | FITC-arrestin peptide / GST-AP2 beads, flow cytometry; AP2 beta2 appendage carries R879A mutation;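 active = inhibition above a set limit, near 3 SD of compounds lacking own fluorescence, cut at about 54% in these data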
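System: GST-AP2 R879A glutathione beads | Also added: FITC-arrestin peptide, 50 nM | Times: 12 min plus 1 h, RT | Signal: Bead flow cytometry, FITC channel | Buffer or medium: PBS with 0.05% Tween 20 and 0.1% BSA | Read-out basis: Percent drop in bead-associated FITC signal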
PolyA inh: blocks polyadenylation in yeast reporter cells | AID 1875 | 300,000 compounds, 0.02% hits | activity score, % at 12 µM | S. cerevisiae SKY197-pL101 polyadenylation reporter, beta-gal luminescence; efflux-impaired pdr1/pdr3 knockout yeast; score 100 = 6 SD above DMSO;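 active = lowest replicate activity score at least 50, where 100 means six control SD above control mean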;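 note: yeast exposed to compound for 9 h at 30 °C; higher score means more reporter readthrough which indicates perturbed polyadenylation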
NALP1 yeast inh: blocks the NALP1 inflammasome reconstituted in yeast; 280,000 compounds, 0.61% hits; S. cerevisiae NALP1/ASC/caspase-1 growth, X-gal OD620, 72 h; inhibition, % at 10 µM; in the data active = inhibition mostly above about 24%, no sharp cut-off; inactive = mostly below about 32%
NALP3 yeast inh: NALP3 inhibition in yeast; inhibition, % at 10 µM; Yeast reconstituted NLRP3/ASC/caspase-1, beta-gal luminescence, 24 h; AID 2825; 330,000 compounds, 0.39% hits;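 active = inhibition of 50% or more; inactive = inhibition below 50%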
Each line names hits and unclear results; the compound was inactive in the other large screens.

O=C(NCc1ccncc1)C(=O)NCC(c1ccco1)N1CCN(c2ccccc2)CC1 (configuration not stated)	ALR H2O2 inh 99
O=P(O)(CCc1ccccc1)C(O)c1ccccc1 (configuration not stated)	none (no result: DSG3 Ab inh)
Cc1cc2nc3n(c2cc1C)CC1CC(C(=O)NCc2cccc(Br)c2)N(C)C31 (configuration not stated)	none (no result: ALR H2O2 inh, NALP1 yeast inh)
CC1CC(C)CN(C(=O)CSc2nnc(-c3ccc(Cl)cc3)o2)C1 (configuration not stated)	NALP1 yeast inh 35 (no result: ALR H2O2 inh)
Cc1noc(C)c1COc1ccccc1C(=O)N1CCN(S(=O)(=O)c2ccc(C(C)C)cc2)CC1	none (no result: ALR H2O2 inh, Arrestin-AP2 inh, PolyA inh, NALP1 yeast inh, NALP3 yeast inh)
Cc1ccc2nc3sc(C(=O)Nc4c(C)[nH]c(=O)[nH]c4=O)c(N)c3cc2c1	none
CCCc1cc(=O)oc2cc(OCC(=O)NCc3cccs3)ccc12	DSG3 Ab inh 45.6
CCOC(=O)CNc1nnc(SCC(=O)OCC)[nH]c1=O	ALR H2O2 inh 100.2 (no result: DSG3 Ab inh)
COc1cccc(/C=C2\C(=O)C(=O)c3ccccc32)c1	ALR H2O2 inh 100
Cc1ccc(NC(=S)NNC(=O)c2cn(C)nc2C)cc1	ALR H2O2 inh 97
COc1ccc(S(=O)(=O)Nc2ccc(Cc3ccncc3)cc2)cc1OC	DSG3 Ab inh 39.5
CC(=O)C1=C(O)C(=O)N(c2ccc(O)cc2)C1c1ccc(C)cc1 (configuration not stated)	ALR H2O2 inh 99
Oc1ccc(Nc2ncnc3c2oc2ccccc23)cc1	none
N#Cc1ccccc1NC(=O)COC(=O)/C=C/c1ccc(S(=O)(=O)N2CCOCC2)cc1	none (no result: DSG3 Ab inh, PolyA inh, NALP1 yeast inh)
NC(=S)Nc1ccc2cn[nH]c2c1	none (no result: ALR H2O2 inh)
COc1ccc(N2CCN(c3ccc(Cl)nn3)CC2)cc1	none
Cc1cccc(C)c1-c1ccc(CN2C(CC(C)C)C(=O)N(Cc3cn(CCO)nn3)CCS2(=O)=O)cc1 (configuration not stated)	none (no result: ALR H2O2 inh, PolyA inh, NALP1 yeast inh, NALP3 yeast inh)
Cc1nc2ccc(NC(=O)CCS(=O)(=O)c3ccc(Cl)cc3)cc2s1	DSG3 Ab inh -174 (no result: ALR H2O2 inh)
Cc1cc(C(=O)CSc2nc(N)cc(=O)[nH]2)ccc1F	ALR H2O2 inh 90
COc1ccc(C)cc1S(=O)(=O)N(C)CC(=O)N1CCN(C)CC1	NALP1 yeast inh 40
CC1Cc2nc(SCC(=O)N3CCOCC3)n(-c3ccccc3)c(=O)c2S1 (configuration not stated)	ALR H2O2 inh 99 (no result: NALP1 yeast inh)
Cc1cc(C)cc(N2CCCC2=O)c1	none
CC(C)(C)CC(=O)Nc1ccc(Nc2ccccc2)cc1	ALR H2O2 inh 99
Cc1c(C(=O)N2CCCCC2)oc2ccc(Br)cc12	none (no result: NALP1 yeast inh)
CCCCCOCC1CC(C/C(C)=N/Nc2nc(-c3ccccc3)cs2)C(=O)O1 (configuration not stated)	ALR H2O2 inh 96
COc1ccccc1-c1cc(C(F)(F)F)nc(S(=O)(=O)CCCC(=O)N2CCCCC2C)n1 (configuration not stated)	ALR H2O2 inh 98
Cc1oc(-c2cccs2)nc1CS(=O)CC(=O)NC1CCCCCC1 (configuration not stated)	ALR H2O2 inh 99
O=C(COc1coc(CN2CCN(c3ccccc3)CC2)cc1=O)NCC1CCCO1 (configuration not stated)	ALR H2O2 inh 93 (no result: NALP1 yeast inh)
CN(C)c1ccc(C2OC(=O)C3(CCCC3)C(=O)C2(C)C)cc1 (configuration not stated)	ALR H2O2 inh 93.8
COC(=O)NCC(c1ccc2c(c1)OCO2)N1CCN(c2ccc(OC)cc2)CC1 (configuration not stated)	ALR H2O2 inh 91 (no result: DSG3 Ab inh)
CCOC(=O)c1ccc(S(=O)(=O)NNS(=O)(=O)c2ccc(C)cc2)cc1	none
COc1ccc(C(=O)/C=C2\Sc3ccccc3N2C)cc1	none
CCCCc1ccc(N2C(=NC(=O)C3CCCO3)SC3CS(=O)(=O)CC32)cc1 (configuration not stated)	none (no result: DSG3 Ab inh)
CC(=O)C1=C(O)C(=O)N(c2ccc(O)cc2)C1c1cccc(F)c1 (configuration not stated)	ALR H2O2 inh 82
O=C1ON=C(c2ccccc2)/C1=C/c1ccc(O)cc1	ALR H2O2 inh 86.8
CCC(C)NC(=O)CS(=O)Cc1nc(-c2cccc(C)c2)oc1C (configuration not stated)	ALR H2O2 inh 98
O=S(=O)(c1ccc(Cl)c(NC(=S)N/N=C/c2ccc(O)cc2)c1)N1CCOCC1	ALR H2O2 inh 98.7
O=C(CN1C(=O)CCC1=O)Nc1nc(-c2nc3ccccc3s2)cs1	ALR H2O2 inh 95
O=C(CCNS(=O)(=O)c1ccccc1C(F)(F)F)N1CCN(c2ccccc2O)CC1	ALR H2O2 inh 99 (no result: NALP1 yeast inh)
CC(=O)N1CCN(c2ccc(Nc3ncnc4c3oc3ccccc34)cc2)CC1	ALR H2O2 inh 99
S=C(N/N=C/c1ccco1)NC1CC2CCC1C2 (configuration not stated)	ALR H2O2 inh 98
O=C(c1nc2ccccn2c1CN1CCN(c2ccccc2O)CC1)N1CCCC1	ALR H2O2 inh 98.9
COc1ccc(/C=C/C(=O)c2ccc(O)cc2)cc1CN1CCOCC1	none (no result: DSG3 Ab inh)
Cc1cccc(C)c1N/C=C/c1onc(C)c1[N+](=O)[O-]	none
Cc1cccc(C(=O)NC(=S)NNC(=O)c2ccccc2Cl)c1	ALR H2O2 inh 98
CC(=O)Nc1ccc(-n2cc(-c3ccccc3)[nH]c2=S)cc1	ALR H2O2 inh 99
CCOC(=O)CC1CCCCN1Cc1nc(-c2ccc(F)c(OC)c2)oc1C (configuration not stated)	none (no result: Arrestin-AP2 inh)
Cc1cccc(Cc2c(C)nc3nc(SCC(=O)NCc4ccco4)nn3c2C)c1	ALR H2O2 inh 77.3 (no result: DSG3 Ab inh)
CCN(Cc1ccccc1)c1ccc(/C=N/N=C(N)N)cc1	ALR H2O2 inh 99.3
COc1ccc(NC(C)C(=O)Nc2cccc(S(=O)(=O)N3CCOCC3)c2)cc1OC (configuration not stated)	none (no result: ALR H2O2 inh, DSG3 Ab inh, PolyA inh, NALP1 yeast inh)
CC(=O)N1CCN=C1SCc1ccccc1	none (no result: DSG3 Ab inh)
Cc1cccc(-c2nc(CS(=O)CC(=O)NCCc3ccc(Cl)cc3)c(C)o2)c1 (configuration not stated)	ALR H2O2 inh 91
CCN(CC)S(=O)(=O)c1cc(NC(=O)Cc2ccc(S(=O)(=O)N3CCOCC3)s2)ccc1Cl	none (no result: ALR H2O2 inh, PolyA inh, NALP1 yeast inh, NALP3 yeast inh)
CCOC(=O)N1CCC(NC(=O)CS(=O)(=O)Cc2nc(-c3cccc(Cl)c3)oc2C)CC1	none
COc1ccc(-n2c(C)cc(/C=C3\SC(=S)N(Cc4ccco4)C3=O)c2C)cc1	none (no result: NALP3 yeast inh)
O=C(Cc1ccc(N2CCNC2=O)cc1)N1CCCC(Nc2ccc(F)c(F)c2)C1 (configuration not stated)	none
CCCNC(=O)CS(=O)(=O)Cc1nc(-c2ccccc2C)oc1C	none
O=C(Nc1ccc(NC(=O)c2cccs2)cc1)c1cccs1	DSG3 Ab inh 21.8
O=[N+]([O-])c1cccc(CN2CCN(c3ncccn3)CC2)c1	none
COc1ccc(/C=N/NC(=O)C(N)=O)c(OC)c1OC	none
S=c1[nH]c(-c2ccccc2)cn1/N=C/c1cccnc1	DSG3 Ab inh 79.9 (no result: ALR H2O2 inh, NALP1 yeast inh)
O=[N+]([O-])c1cccc(CN2CCN(c3cccc4[nH]ccc34)CC2)c1	ALR H2O2 inh 99
COc1ccc(CNS(=O)(=O)c2c(C(=O)N3CCCCCC3)c(C)n(C)c2C)cc1	none (no result: DSG3 Ab inh)
COc1cc(/C=C2\SC(=S)N(NS(=O)(=O)c3ccccc3)C2=O)ccc1O	PolyA inh 85.0 (no result: ALR H2O2 inh)
Cc1cc(C(=O)Nc2ccc([N+](=O)[O-])cn2)cs1	none
Cc1c(OCC(=O)NC(Cc2ccc(Cl)cc2)C(=O)O)ccc2c1oc(=O)c1ccccc12 (configuration not stated)	ALR H2O2 inh 88
